Measurements from publication PMC2233868 (The Journal of General Physiology, 2002).
“And” between values parts separate entries of the source, which are not always exact repeats. Equal values may be shown once. “Also recorded” adds a separate entry of the source. Read-outs that look alike come from different tables or passages of the source.

Experiments:
[1] = test system: volume-regulated anion channels (VRAC); test: Whole cell membrane current; details: for membrane leakiness: extracellular ATP 10 mM or higher, high concentrations of ADP; for r = k12(0)/k10(0) / δ, electrical distance of binding site inside the channel: pooled cells; for voltage dependence of VRAC block / effect on outward component of VRAC current: total nucleotide concentration 1 mM; for effect on outward component of VRAC current: HTS 17%
[2] = test system: bovine aortic endothelial cells (BAEC); format: cell-based
[3] = test system: prostate cancer cells; details: ref Sauer et al., 2000; cited from earlier work
[4] = test system: cultured ciliary epithelial cells; details: ref Mitchell et al., 1998; cited from earlier work
[5] = test system: bovine aortic endothelial cells (BAEC); details: disruption of the actin cytoskeleton; ref Koyama et al., 2001; cited from earlier work
[6] = test system: bovine aortic endothelial cells (BAEC); test: HTS-induced Ca2+ oscillations, fura-2 fluorescence; format: cell-based; details: HTS 40%; glibenclamide 100 μM
[7] = test system: bovine aortic endothelial cells (BAEC); test: HTS-induced NO production, DAF-2 fluorescence; format: cell-based
Procedure, shortened: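 NO was imaged with DAF-2 in first-subculture bovine aortic endothelial cells bathed in modified Krebs solution (1.5 mM Ca2+, pH 7.3), made hypotonic with distilled water. Fluorescence in each experiment was normalized to a reference image taken before the hypotonic challenge. n = cells examined; mean ± SEM; Student's unpaired t test, P < 0.05 significant.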

[8] = test system: bovine aortic endothelial cells (BAEC); test: Ca2+ transients induced by exogenously applied ATP, fura-2; format: cell-based; details: exogenous ATP 1 μM
Procedure, shortened: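 [Ca2+]i tracked by fura-2 fluorescence using digital fluorescence microscopy at room temperature (20–25°C). Mean ± SEM; Student's unpaired t test, P < 0.05 significant.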

[9] = test system: VRAC currents in BC3H1 and C2C12 cells; details: concentrations up to 100 μM; ref Voets et al., 1997; cited from earlier work
[10] = test system: large conductance anion channel (368 pS); details: ref Li et al., 2000; cited from earlier work
[11] = 10 or 20 mM extracellular ADP, extracellular Cl− 2 mM
[12] = fit to simplified Eq. 2, total nucleotide 1 mM
[13] = representative data, Figs. 4 C (dashed line) and 5 B, Eq. 2
[14] = fit to Eq. 1, extracellular ATP total 1 mM
[15] = representative cell, Fig. 4 C solid line, Eq. 1
[16] = 20% HTS, 10 min, fluoxetine 1 μM, glibenclamide 100 μM, tamoxifen 10 μM, verapamil 10 μM, P < 0.01

For `Nc1ncnc2c1ncn2[C@@H]1O[C@H](COP(=O)(O)OP(=O)(O)O)[C@@H](O)[C@H]1O` [ADP], the “effect on outward component of VRAC current in low Cl− hypotonic solution” value ([1]; 1 mM extracellular ADP, extracellular Cl− 2 mM) was “still inhibited”, the “effect on inward current in low Cl− hypotonic solution” value [1, 11] was “virtually no effect” and the “effect on outward current in low Cl− hypotonic solution” value [1, 11] was “significantly enhanced”. For the same compound, the membrane leakiness [1] was “did not cause membrane leakiness”, the “r = k12(0)/k10(0)” value [1, 12] was 0.23 ± 0.05 and the “δ, electrical distance of binding site inside the channel” value (shortened to “δ, electrical distance”) [1, 12] was 0.48 ± 0.01. For the same compound, the “r of the fitted curve” value [1, 13] was 0.26, the “δ of the fitted curve” value [1, 13] was 0.40 and the “voltage dependence of VRAC block” value [1] was “less voltage sensitive; also recorded: bell-shaped voltage-dependent inhibition”.
With `Nc1ncnc2c1ncn2[C@@H]1O[C@H](COP(=O)(O)O)[C@@H](O)[C@H]1O` [AMP] the “voltage dependence of VRAC block” value [1] was “weakly voltage-dependent”.
For `Nc1ncnc2c1ncn2[C@@H]1O[C@H](COP(=O)(O)OP(=O)(O)OP(=O)(O)O)[C@@H](O)[C@H]1O` [ATP], the “activation of a VRAC-like current in isotonic solutions” value ([1]; exogenous ATP, isotonic solution) was “did not activate”, the membrane leakiness [1] was “induced membrane leakiness” and the “membrane potential of maximum inhibition of outward VRAC current” value ([1]; extracellular ATP total 1 mM, free 0.15 mM) was 30–40 mV. For the same compound, the “r = k12(0)/k10(0)” value [1, 14] was 0.38 ± 0.08, the “δ, electrical distance” value [1, 14] was 0.41 and 0.41 ± 0.03 and the “r = k12(0)/k10(0)” value [1, 12] was 0.42 ± 0.16. For the same compound, the “δ, electrical distance” value [1, 12] was 0.42 ± 0.02, the “r of the fitted curve” value [1, 15] was 0.29 and the “δ of the fitted curve” value [1, 15] was 0.42. The “r of the fitted curve” value [1, 13] was 0.22, the “δ of the fitted curve” value [1, 13] was 0.43 and the “voltage dependence of VRAC block” value [1] was “marked voltage dependency”. For the same compound, the “effect on outward component of VRAC current” value [1] was “inhibited”.
With `C[C@H]1CCC/C=C/[C@@H]2C[C@H](O)C[C@H]2[C@H](O)/C=C/C(=O)O1` [Brefeldin A, brefeldin A] the “effect on HTS-induced ATP release” value ([2]; pretreated with 3 μg/ml for 2.5 h, HTS 20%) was “did not, however, affect” and the “effect on HTS-induced VRAC currents” value ([1]; pretreated with 3 μg/ml for 2.5 h, HTS 20%, −50 mV and 100 mV) was “did not, however, affect”.
For `Nc1ccn([C@@H]2O[C@H](COP(=O)(O)OP(=O)(O)OP(=O)(O)O)[C@@H](O)[C@H]2O)c(=O)n1` [CTP], the “r = k12(0)/k10(0)” value [1, 12] was 0.21 ± 0.09, the “δ, electrical distance” value [1, 12] was 0.47 ± 0.02 and the “r of the fitted curve” value [1, 13] was 0.057. For the same compound, the “δ of the fitted curve” value [1, 13] was 0.44 and the “voltage dependence of VRAC block” value [1] was “bell-shaped voltage-dependent inhibition”.
In the case of `Nc1nc2c(ncn2[C@@H]2O[C@H](COP(=O)(O)OP(=O)(O)OP(=O)(O)O)[C@@H](O)[C@H]2O)c(=O)[nH]1` [GTP], the “r = k12(0)/k10(0)” value [1, 12] is reported as 0.70 ± 0.30, the “δ, electrical distance” value [1, 12] is reported as 0.41 ± 0.06 and the “r of the fitted curve” value [1, 13] is reported as 0.24. For the same compound, the “δ of the fitted curve” value [1, 13] was 0.44 and the “voltage dependence of VRAC block” value [1] was “bell-shaped voltage-dependent inhibition”.
In the case of `O=C(O)c1cc([N+](=O)[O-])ccc1NCCCc1ccccc1` [NPPB], the “effect on ATP release” value [3] is given as “suppressed” and the “effect on ATP release” value [4] is given as “suppressed”.
With `O=c1ccn([C@@H]2O[C@H](COP(=O)(O)OP(=O)(O)OP(=O)(O)O)[C@@H](O)[C@H]2O)c(=O)[nH]1` [UTP] the “r = k12(0)/k10(0)” value [1, 12] was 0.14 ± 0.05, the “δ, electrical distance” value [1, 12] was 0.39 ± 0.04 and the “r of the fitted curve” value [1, 13] was 0.13. The “δ of the fitted curve” value [1, 13] was 0.42 and the “voltage dependence of VRAC block” value [1] was “bell-shaped voltage-dependent inhibition”.
In the case of `Nc1ncnc2c1ncn2[C@@H]1O[C@H](CO)[C@@H](O)[C@H]1O` [adenosine], the “effect on outward component of VRAC current” value [1] is reported as “does not inhibit”.
For `C=C1[C@@H](C)[C@H]2[C@H](Cc3ccccc3)NC(=O)[C@]23OC(=O)/C=C/[C@H](O)CCC[C@@H](C)C/C=C/[C@H]3[C@@H]1O` [cytochalasin B], the “effect on HTS-induced ATP release” value [5] is given as “does not inhibit”.
For `CNCCC(Oc1ccc(C(F)(F)F)cc1)c1ccccc1` (centres unmarked) [fluoxetine], the “effect on HTS-induced ATP release” value [2, 16] was “Inhibition”, the “effect on HTS-induced Ca2+ oscillations” value [6] was “abolished” and the “effect on HTS-induced NO production” value [7] was “abolished”.
For `COc1ccc(Cl)cc1C(=O)NCCc1ccc(S(=O)(=O)NC(=O)NC2CCCCC2)cc1` [glibenclamide], the “effect on HTS-induced ATP release” value [2, 16] was “Inhibition”, the “effect on HTS-induced Ca2+ oscillations” value [6] was “abolished” and the “effect on HTS-induced NO production” value [7] was “abolished”. The “effect on Ca2+ transients induced by exogenously applied ATP” value [8] was “did not affect” and the “effect on ADP-induced outward current” value ([1]; 100 μM, low Cl− hypotonic solution, unpublished data) was “suppressed”.
For `CC/C(=C(\c1ccccc1)c1ccc(OCCN(C)C)cc1)c1ccccc1` [tamoxifen], the “effect on HTS-induced ATP release” value [2, 16] is given as “Inhibition”, the “effect on VRAC currents” value [9] is given as “did not significantly inhibit” and the “effect on ATP release” value [3] is given as “effective”. The “effect on large conductance anion channel” value [10] was “activates”.
For `COc1ccc(CCN(C)CCCC(C#N)(c2ccc(OC)c(OC)c2)C(C)C)cc1OC` (centres unmarked) [verapamil], the “effect on HTS-induced ATP release” value [2, 16] was “Inhibition”, the “effect on HTS-induced Ca2+ oscillations” value [6] was “abolished” and the “effect on HTS-induced NO production” value [7] was “abolished”.
